Laboratory results as given in ChEMBL document CHEMBL3588831, “Synthesis and in Vivo Evaluation of [123I]Melanin-Targeted Agents” (J Med Chem, 2015).

Experiments:
Details in all cases: in vivo
Mus musculus [1] = test: Biodistribution in small gastrointestinal tract of C57BL/6J mouse bearing mouse B16F0 cells at 0.37 to 1.85 MBq, iv after 16 hrs by gamma counting method; assay type: ADME, organism-based, Small intestine
Procedure, shortened: (§1)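 Female C57BL/6J mice (5−6 weeks), s.c. inoculated on left flank with 3 × 10^5 B16F0 cells in Ca2+/Mg2+-free PBS, used 11 days later (tumors 2−12 mm). Radiotracer given via tail vein in 100 μL (~0.37 MBq for 1−24 h, 1.85 MBq for 48 h). Organs dissected, weighed, γ-counted, decay corrected. Expressed as % ID/g against injected-dose dilutions. Mean ± SEM, n = 5.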

Kidney = test: Biodistribution in kidney of C57BL/6J mouse bearing mouse B16F0 cells at 0.37 to 1.85 MBq, iv after 3 hrs by gamma counting method; assay type: ADME, organism-based; procedure, shortened: as §1
[2] = Ratio of AUC in tumor to eyes of C57BL/6J mouse bearing mouse B16F0 cells at 0.37 to 1.85 MBq, iv by gamma counting method; assay type: ADME, organism-based
Procedure, shortened: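 Biodistribution in B16F0-bearing C57BL/6J mice given i.v. tail-vein tracer (~0.37 MBq for 1–24 h, 1.85 MBq for 48 h). Sacrifice at 1, 3, 6, 16, 24 and 48 h, then organs dissected, weighed and γ-counted as decay-corrected % ID/g. Tumor AUC divided by each organ AUC; mean of ratios ± SEM, n = 5.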

Mus musculus [3] = test: Biodistribution in large gastrointestinal tract of C57BL/6J mouse bearing mouse B16F0 cells at 0.37 to 1.85 MBq, iv after 1 hr by gamma counting method; assay type: ADME, organism-based, Large intestine; procedure, shortened: as §1
Mus musculus [4] = test: Biodistribution in eyes of C57BL/6J mouse bearing mouse B16F0 cells at 0.37 to 1.85 MBq, iv after 16 hrs by gamma counting method; assay type: ADME, organism-based, Eye; procedure, shortened: as §1

| SMILES | Drug uptake (Mus musculus [1]) | Drug uptake (Kidney) | Ratio [2] | Drug uptake (Mus musculus [3]) | Drug uptake (Mus musculus [4]) |
| --- | --- | --- | --- | --- | --- |
| O=C(CN1Cc2ccccc2C1=O)N1C[C@H]2CN(Cc3ccc([123I])cc3)C[C@H]2C1 | 0.5 % ID/g | 8.4 % ID/g | 0.42 | 3.5 % ID/g | 22.1 % ID/g |
| O=C(c1ccc2c(n1)NCCC2)N1CCN(Cc2ccc([123I])cc2)CC1 | 1.4 % ID/g | 9 % ID/g | 0.52 | 7.9 % ID/g | 28.6 % ID/g |
| O=C(c1ccc2cccnc2n1)N1CCN(Cc2ccc([123I])cc2)CC1 | 1.3 % ID/g | 6.2 % ID/g | 0.47 | 3.2 % ID/g | 32.9 % ID/g |
| O=C(CN1Cc2ccccc2C1=O)NC1CCN(Cc2ccc([123I])cc2)CC1 | 3.7 % ID/g | 7.4 % ID/g | 0.44 | 6.6 % ID/g | 40.4 % ID/g |
